Results on five compounds are retold here after PMC11962390 (Molecular Cancer Therapeutics, 2025).

Molecules are shown by their SMILES. pEC50, pIC50: −log10 of the molar value. Some results are limits rather than exact numbers.

The test system of one experiment is primary HGSC organoids. As to the kind of experiment: Organoid drug-response profiling, whole panel. Format: cell-based, human. Particulars: 96 hours. In short, it runs like this:
(§1)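 Patient-derived HGSC organoids were embedded in BME-2 droplets in 384-well ultralow-attachment plates and grown 7–10 days with medium changes every 2–3 days. Test compounds were added in five 10-fold dilutions, with DMSO and 10 μmol/L bortezomib as controls. After 96 h at 37°C, wells were stained 2 h with CellTox Green and Hoechst 33342 (5 μg/mL final) and imaged confocally. Survival was normalized to controls and fitted by four-parameter fit (bottom 0), mean ± SD, n = 2.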

For experiment [1], the system named is canonical Wnt pathway activation (reporter TOP-GFP) in OV81-CP40 cells. As to the kind of experiment: TOP-GFP and FOP-GFP assay. Format: cell-based, human. Particulars: OV81-CP40, 6 hours, 20 mmol/L LiCl, […] NCB-0846 or 100 nmol/L NVP-2. In a few lines: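 OV81-CP40 cells stably expressing lentiviral TOP-GFP or FOP-GFP reporters were plated and treated one day later for 6 h with LiCl and/or test compounds. Cells were harvested, PBS-washed and run by flow cytometry at 10,000 cells per sample, gating the top ~10% GFP-positive cells. Results were given as TOP/FOP, mean ± SEM, n = 3, by one-way ANOVA.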

Experiment [2] deals with OV81-CP40 cells. As to the kind of experiment: MTT cell viability assay. The class given is cell-based, human. In general terms: Tetrazolium assays rely on reduction of a dye to a coloured formazan, in cell work by metabolically active cells.
Experiment [3] concerns FT237 cells. The experiment can be described thus: MTT cell viability assay. As to conditions: FT237, 48 hours, nondeterminable up to highest dose, Supplementary Fig. S5D. The class given is cell-based, human.
The subject of the next experiment is OV81-CP40 spheres. As to the kind of experiment: 3D CellTiter-Glo cell viability assay of spheres. Format: cell-based, human. As to conditions: OV81-CP40 grown in 3D (spheroids), 48 hours. In a few lines:
(§2)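 Cells (500) were seeded in MammoCult with proliferation supplement in ultralow-attachment 96-well plates to form spheres. Seven days after plating, the spheres were treated with the test compound. CellTiter-Glo 3D luminescence was read 48 h later. Dose–response curves were fitted by sigmoidal variable-slope fit.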

The next experiment deals with OV231-CP30 spheres. The experiment can be described thus: 3D CellTiter-Glo cell viability assay of spheres. Format: cell-based, human. As to conditions: OV231-CP30 grown in 3D (spheroids), 48 hours. In short, it runs like this:
as §2

For another experiment, the system named is OV-UM32.1 cells. The experiment can be described thus: 3D CellTiter-Glo cell viability assay. The class given is cell-based, human. Particulars: OV-UM32.1, 3D, 48 hours. For orientation: Cellular ATP, detected with luciferase, serves as a proxy for viable cell number.
Experiment [4] has as its system panel of 377 human wild-type kinases. The experiment can be described thus: Kinase selectivity profiling, KinaseProfiler. Format: biochemical. Particulars: of 377 human wildtype kinases. In a few lines: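 Radiometric 33P transfer from [γ-33P]ATP to peptide/protein substrates was used, in 8 mmol/L MOPS pH 7.0 with 0.2 mmol/L EDTA and kinase-specific metal supplements. Lipid and atypical kinases were run by HTRF in HEPES buffer. […] Output was % activity remaining, with full inhibition set by reference inhibitors.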

The subject of experiment [5] is OV231-CP30 cells. As to the kind of experiment: CellTiter-Glo cell viability assay. Format: cell-based, human. As to conditions: OV231-CP30, 48 hours, Fig. 2B. In short, it runs like this: (§3)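 2D culture in the cells' own medium in 96-well plates. Cells were treated with a dose curve of test compound one day after plating. CellTiter-Glo luminescence was read after 48 h. Viability was expressed as fold change to DMSO (mean ± SEM, n = 3). EC50 came from a sigmoidal variable-slope fit.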

The subject of experiment [6] is P10_rPlfl patient-derived organoid. The experiment can be described thus: Organoid drug-response profiling. Particulars: organoid P10_rPIfl, 96 hours. Format: cell-based, human. In a few lines:
as §1

The test system of experiment [7] is FT237 cells. As to the kind of experiment: CellTiter-Glo cell viability assay. Format: cell-based, human. As to conditions: nonmalignant fallopian tube secretory cell line FT237, 48 hours. In a few lines:
as §3

The next experiment relates to OV-UM50.2 cells. The experiment can be described thus: 3D CellTiter-Glo cell viability assay. The class given is cell-based, human. Particulars: OV-UM50.2, 3D, 48 hours.
The subject of experiment [8] is P12_rPer patient-derived organoid. The experiment can be described thus: Organoid drug-response profiling. Format: cell-based, human. Particulars: 96 hours. In short, it runs like this: as §1
The subject of experiment [9] is P8_rAsc patient-derived organoid. The experiment can be described thus: Organoid drug-response profiling. Format: cell-based, human. Particulars: 96 hours. In a few lines:
as §1

The subject of experiment [10] is OV81-CP40 cells. The experiment can be described thus: CellTiter-Glo cell viability assay. Format: cell-based, human.
Experiment [11] deals with OV231-CP30 cells. The experiment can be described thus: MTT cell viability assay. Format: cell-based, human.
In the next experiment the test system is OV-UM52.1 cells. The experiment can be described thus: 3D CellTiter-Glo cell viability assay. Particulars: OV-UM52.1, 3D, 48 hours. The class given is cell-based, human. In short, it runs like this: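 Primary HGSC cells were grown as 3D spheres in MammoCult with supplement on ultralow-attachment plates and treated with a dose curve of test compound. CellTiter-Glo 3D luminescence was read after 48 h. Values were expressed relative to DMSO (mean ± SEM, n = 3). The curve was fitted with bottom constrained to 0 and top to 1.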

The subject of a further experiment is JHUEM7 cells. The experiment can be described thus: MTT cell viability assay. Format: cell-based, human. Particulars: TNIK-null JHUEM7, 48 hours, Fig. 3K.
In a further experiment the test system is FT194 cells. As to the kind of experiment: CellTiter-Glo cell viability assay. Format: cell-based, human. Particulars: nonmalignant fallopian tube secretory cell line FT194, 48 hours. In short, it runs like this:
as §3

The subject of the next experiment is HEC1B cells. As to the kind of experiment: MTT cell viability assay. Particulars: dose response up to 10 μmol/L, 48 hours, unable to generate an EC50. The class given is cell-based, human.
The mark [12] stands for this setting: OV81-CP40, MTT used to generate CI, Fig. 2D.

In general, pIC50 refers to the IC50 on a negative log10 scale, so that one unit is a factor of ten. Lower therefore signals a high IC50. For `N.N.O=C([O-])C1(C(=O)[O-])CCC1.[Pt+2]` [Carboplatin, carboplatin], the survival in the experiment with primary HGSC organoids (all 13 organoids tested, at 10 μmol/L) is listed as at least 50%. Also, the negative-log IC50 (pIC50) with primary HGSC organoids (five of the 13 organoids) is over 4.00. The reduction in survival result in the experiment on primary HGSC organoids (only one organoid, at 100 μmol/L) was “greater than 70%”.
The pEC50 is the negative decadic logarithm of the EC50, by convention in mol/L. For `COC[C@@H](C)NC1CCC(Nc2cc(-c3cccc(NCC4(C#N)CCOCC4)n3)c(Cl)cn2)CC1` (stereo partly shown) [NVP-2], in experiment [1], the “TOP-GFP induction after LiCl addition” value is “significantly decrease”. Further, the pEC50 was 7.90 in the experiment on OV81-CP40 cells [2] (OV81-CP40, 48 hours, Supplementary Fig. S5D); under 7.10 with FT237 cells [3]; 7.28 with OV81-CP40 spheres; 7.22 in the experiment with OV231-CP30 spheres.
Consider `OC1CCC(Oc2cccc3cnc(Nc4ccc5nc[nH]c5c4)nc23)CC1` (stereo not shown) [NCB-0846], for which the “TOP-GFP induction after LiCl addition” value in experiment [1] is listed as “significantly decrease”. Moreover, the pEC50 is 6.33 in the experiment with OV81-CP40 cells [2] (setting [12]); 5.36 with OV-UM32.1 cells; 6.23 with OV231-CP30 cells [5]; 5.80 in the experiment with OV-UM50.2 cells; 6.15 in the experiment on OV81-CP40 spheres; 6.33 in the experiment with OV81-CP40 cells [10] (OV81-CP40, 48 hours, Fig. 2B). The negative-log EC50 (pEC50) in the experiment with OV81-CP40 cells [10] (OV81-CP40, LiCl+-treated cells (20 mmol/L LiCl), 48 hours, Fig. 3A) was 5.67; in the experiment on OV81-CP40 cells [10] (OV81-CP40, LiCl−-treated cells, 48 hours, Fig. 3A), 6.23; in the experiment with OV81-CP40 cells [10] (OV81-CP40 transfected with siCDK9 9, 48 hours, Fig. 5C), 6.79; in the experiment with OV81-CP40 cells [10] (OV81-CP40 transfected with siCDK9 11, 48 hours, Fig. 5C), 6.85; in the experiment with OV81-CP40 cells [10] (OV81-CP40 transfected with siControl, 48 hours, Fig. 5C), 6.40; in the experiment on OV231-CP30 cells [11] (OV231-CP30, MTT used to generate CI, Fig. 2D), 6.36. Also, the pEC50 with OV-UM52.1 cells is 5.58; in the experiment on OV231-CP30 spheres, 5.80; in the experiment with HEC1B cells it was under 5.00. For the same compound, the “number of kinase hits” value in [4] worked out at 175. Moreover, the negative-log IC50 (pIC50) in experiment [6] was under 5.00; in experiment [8] it was 5.40; in experiment [9], under 5.00. The “response of cell viability to dose curve” value in the experiment on FT237 cells [7] and with FT194 cells was “minimally responsive” each time. Further, the “reduction in cell viability at maximal doses” value in the experiment on JHUEM7 cells is about 50%.
Take `OC1CCC(Oc2cccc3cnc(Nc4ccc5nc[nH]c5c4)nc23)CC1` (stereo not shown) [NCB-0970]: the negative logarithm of the EC50 (pEC50) with OV81-CP40 cells [2] (read-out: 48-hour EC50, OV81-CP40, 48 hours, Supplementary Fig. S2E) was 5.00; in the experiment on OV231-CP30 cells [11] (read-out: 48-hour EC50, OV231-CP30, 48 hours, Supplementary Fig. S2E), 5.44.
As to `N.N.[Cl][Pt][Cl]` [cisplatin], in the experiment on OV81-CP40 cells [2] (setting [12]), the EC50 entry was “non determinable (ND)”. Also, the results for the pEC50 in the experiment with OV-UM32.1 cells, in the experiment with OV-UM50.2 cells and with OV-UM52.1 cells were 4.89, 4.65 and 5.02, respectively.
